One data set deals with ABCA1 (Homo sapiens, UniProt O95477). The data set can be described thus: Probucol-inhibitable, ABCA1-specific cholesterol efflux in A172 cells. It is filed as cell-based. Particulars: probucol 10 μmol/L. The essentials:
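A172 glioblastoma cells, labelled with ³H-cholesterol, were held in serum-free 0.2% BSA medium with 5 μmol/L T0901317 and 5 μmol/L 9-cis-retinoic acid. Cells were exposed for 4 h to 20 μg/mL acceptor, with or without 10 μmol/L probucol. ABCA1-dependent efflux was taken as the probucol-inhibitable fraction.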

Data set [1] concerns apoE−/− mice fed a high‐fat diet. As to the kind of experiment: Aortic atherosclerotic lesion formation, 16-week treatment. Particulars: scrambled FAMP i.p. 3 times per week, 16 weeks; Oil Red O; mean±SD. It is filed as in vivo. The essentials: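 Male apoE−/− mice, bought at six weeks, fed a high-fat diet (0.5% cholesterol, 10% fat) and dosed i.p. 3 times per week for 16 weeks: test peptide at 10 or 50 mg/kg per day, or scrambled peptide. Whole aortas were then stained with Oil Red O. Lesion area was scored by image analysis as percentage of aorta from ascending aorta to abdominal bifurcation.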

Data set [2] relates to apoE‐deficient mice. As to the kind of experiment: Plasma lipoprotein profiles analyzed by HPLC, 16-week treatment. It is filed as in vivo. The conditions noted are these: scrambled peptides i.p. 16 weeks, n=7, mean±SD. The essentials:
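Plasma from apoE−/− mice after 16-week i.p. dosing (3 times weekly) was separated by HPLC into 20 particle-size subfractions. Each subfraction was assayed enzymatically for total cholesterol, free cholesterol, triglycerides and phospholipids; mean±SD.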

Data set [3] deals with apoE‐deficient mice. The data set can be described thus: Plasma lipid profiles by enzymatic assay, 16-week treatment. It is filed as in vivo. The conditions noted are these: scrambled peptides i.p. 16 weeks, n=7; high-fat-fed apoE-deficient mice; mean±SD. The essentials: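 Overnight-fasting plasma taken after 16 weeks from 19 of 23 high-fat-fed apoE−/− mice. Dosing was i.p. 3 times weekly with scrambled peptide or test peptide at 10 or 50 mg/kg per day. Total cholesterol, triglyceride and HDL cholesterol were measured by enzymatic assay; mean±SD.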

Another data set in a line: Circular dichroism. It is filed as physicochemical. Particulars: CD spectra in water, 200 to 260 nm. The method, boiled down:
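Spectra of peptides and human apoA-I (17.8 to 178 μmol/L) recorded at 25°C in a thermostatted quartz cell with 0.1 mm path length, scanning 200–260 nm. Results expressed as mean residue ellipticity (deg cm² dmol⁻¹).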
On the technique in general: Circular dichroism is the unequal absorption of left and right circularly polarised light.

A further data set relates to A172 human glioblastoma. The data set can be described thus: Cellular cholesterol efflux in A172 human cells. It is filed as cell-based. Particulars: 4 hours. The method, boiled down: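 A172 human glioblastoma cells were grown in DMEM with 10% FBS and antibiotics, then labelled with ³H‑cholesterol. Efflux ran in serum‑free medium with 0.2% BSA, 5 μmol/L T0901317 and 5 μmol/L 9‑cis‑retinoic acid, with or without 10 μmol/L probucol. Acceptor was human apoA‑I or test peptide at 20 μg/mL, or a molar dose series, for 4 h. n=4–5; mean±SD.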

Data set [4] relates to monocyte‐derived macrophages from an ABCA1‐deficient Tangier disease patient. Type of data set: cell-based, human. Particulars: 20 μg/mL, 4 hours, n=4. The essentials: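 Peripheral blood monocyte‑derived macrophages came from a healthy volunteer and a Tangier disease patient, with ethics approval and written consent. Cells were isolated by Lymphoprep density separation and labelled with ³H‑cholesterol. Efflux was run in serum‑free 0.2% BSA medium with or without 20 μg/mL human apoA‑I or test peptide for 4 h. n=4; mean±SD.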

ABCA1, sequence (O95477 whole entry): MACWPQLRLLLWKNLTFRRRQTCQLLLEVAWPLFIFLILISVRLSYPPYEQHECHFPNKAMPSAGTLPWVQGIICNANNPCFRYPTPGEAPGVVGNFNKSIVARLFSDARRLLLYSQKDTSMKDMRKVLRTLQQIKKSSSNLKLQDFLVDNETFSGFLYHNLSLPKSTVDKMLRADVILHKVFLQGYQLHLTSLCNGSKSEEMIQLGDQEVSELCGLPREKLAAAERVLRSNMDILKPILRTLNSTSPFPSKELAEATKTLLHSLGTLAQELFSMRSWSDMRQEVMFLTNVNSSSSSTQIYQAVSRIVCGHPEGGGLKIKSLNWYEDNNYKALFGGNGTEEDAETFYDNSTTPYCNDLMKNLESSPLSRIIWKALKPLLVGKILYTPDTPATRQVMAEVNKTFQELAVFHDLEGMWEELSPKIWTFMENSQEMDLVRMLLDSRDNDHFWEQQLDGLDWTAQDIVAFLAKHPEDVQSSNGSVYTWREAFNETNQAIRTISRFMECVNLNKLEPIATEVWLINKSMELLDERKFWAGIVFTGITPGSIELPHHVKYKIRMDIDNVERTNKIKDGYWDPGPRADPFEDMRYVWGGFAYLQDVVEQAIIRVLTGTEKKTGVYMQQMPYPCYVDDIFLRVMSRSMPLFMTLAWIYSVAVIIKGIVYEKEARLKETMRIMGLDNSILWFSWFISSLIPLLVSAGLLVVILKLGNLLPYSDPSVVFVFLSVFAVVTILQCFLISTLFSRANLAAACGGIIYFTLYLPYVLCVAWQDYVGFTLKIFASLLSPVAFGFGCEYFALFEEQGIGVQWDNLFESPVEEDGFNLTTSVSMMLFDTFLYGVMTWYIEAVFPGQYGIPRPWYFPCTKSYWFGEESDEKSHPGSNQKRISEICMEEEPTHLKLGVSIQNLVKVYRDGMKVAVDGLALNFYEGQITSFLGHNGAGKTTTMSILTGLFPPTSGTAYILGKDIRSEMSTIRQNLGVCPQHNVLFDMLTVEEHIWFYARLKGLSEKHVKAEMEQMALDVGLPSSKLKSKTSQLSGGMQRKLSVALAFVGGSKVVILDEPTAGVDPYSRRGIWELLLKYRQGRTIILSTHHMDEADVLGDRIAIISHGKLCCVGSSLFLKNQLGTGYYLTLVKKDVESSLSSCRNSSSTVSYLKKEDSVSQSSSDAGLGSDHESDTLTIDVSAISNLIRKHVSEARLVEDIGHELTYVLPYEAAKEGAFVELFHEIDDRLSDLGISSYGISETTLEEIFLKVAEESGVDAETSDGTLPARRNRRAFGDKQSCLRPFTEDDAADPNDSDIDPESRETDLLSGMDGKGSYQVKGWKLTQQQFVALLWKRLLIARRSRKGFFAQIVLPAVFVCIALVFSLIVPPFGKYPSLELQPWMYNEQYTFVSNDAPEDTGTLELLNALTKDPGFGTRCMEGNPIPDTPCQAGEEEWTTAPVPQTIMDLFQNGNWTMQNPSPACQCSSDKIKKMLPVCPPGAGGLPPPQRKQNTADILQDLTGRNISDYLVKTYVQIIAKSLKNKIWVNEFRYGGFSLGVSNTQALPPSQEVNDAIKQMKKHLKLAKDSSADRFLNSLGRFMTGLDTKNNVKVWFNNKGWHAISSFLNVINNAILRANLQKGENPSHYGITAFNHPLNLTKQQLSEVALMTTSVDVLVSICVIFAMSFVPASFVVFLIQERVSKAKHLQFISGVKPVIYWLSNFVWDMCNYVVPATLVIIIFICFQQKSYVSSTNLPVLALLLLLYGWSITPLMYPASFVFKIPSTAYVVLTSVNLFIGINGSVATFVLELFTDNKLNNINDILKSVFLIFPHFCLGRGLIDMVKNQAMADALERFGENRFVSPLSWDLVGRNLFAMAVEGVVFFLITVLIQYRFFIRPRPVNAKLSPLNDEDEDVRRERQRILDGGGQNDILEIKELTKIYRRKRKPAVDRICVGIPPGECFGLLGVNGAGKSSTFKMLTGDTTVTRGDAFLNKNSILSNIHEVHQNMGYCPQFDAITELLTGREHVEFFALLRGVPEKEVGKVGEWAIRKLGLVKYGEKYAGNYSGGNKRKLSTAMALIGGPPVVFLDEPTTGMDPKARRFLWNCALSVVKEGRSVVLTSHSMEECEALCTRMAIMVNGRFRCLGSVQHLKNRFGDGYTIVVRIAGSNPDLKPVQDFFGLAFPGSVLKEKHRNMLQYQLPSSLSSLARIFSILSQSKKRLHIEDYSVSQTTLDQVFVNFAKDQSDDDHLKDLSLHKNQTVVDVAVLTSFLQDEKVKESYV

In the case of “Ac-DWFKAFYDKVAEKFKEAF-NH2 [L‐4F, reference compound]”, the “percentage of probucol‐inhibitable, ABCA1‐specific cholesterol efflux” value at ABCA1 was “much more unspecific cholesterol efflux compared with FAMP5”.
For the substance “H-ATEFLHLLLLKLLKKKEDELLAYA-OH [Scrambled FAMP, reference compound]”, the “relative surface area of aortic plaque lesions” value in data set [1] was determined as 31.3±8.9%. Further, in the data set with apoE‐deficient mice [2], the “Cholesterol, CM (>80 nm)” value stood at 106.2 ± 47.8 mg/dL; the “Cholesterol, HDL (8 to 16 nm)” value was determined as 23.0 ± 4.5 mg/dL; the “Cholesterol, HDL Subfractions Intermediate Particles” value turned out to be 12.0 ± 3.4 mg/dL; the “Cholesterol, HDL Subfractions Large Particles” value came to 7.2 ± 1.5 mg/dL. In addition, in the data set with apoE‐deficient mice [2], the “Cholesterol, HDL Subfractions Small Particles” value stood at 3.8 ± 0.5 mg/dL; the “Cholesterol, LDL (16 to 30 nm)” value was 165.3 ± 25.4 mg/dL; the “Cholesterol, VLDL (30 to 80 nm)” value stood at 423.7 ± 96.1 mg/dL; the “Free cholesterol, CM (>80 nm)” value came to 44.9 ± 20.5 mg/dL. Further, in the data set with apoE‐deficient mice [2], the “Free cholesterol, HDL (8 to 16 nm)” value worked out at 12.5 ± 1.4 mg/dL; the “Free cholesterol, HDL Subfractions Intermediate Particles” value came out at 5.1 ± 0.5 mg/dL; the “Free cholesterol, HDL Subfractions Large Particles” value came out at 5.7 ± 1.1 mg/dL; the “Free cholesterol, HDL Subfractions Small Particles” value was 1.7 ± 0.2 mg/dL. In the data set on apoE‐deficient mice [2], the “Free cholesterol, LDL (16 to 30 nm)” value was 80.9 ± 10.1 mg/dL; the “Free cholesterol, VLDL (30 to 80 nm)” value came to 179.8 ± 35.9 mg/dL; the “Phospholipids, CM (>80 nm)” value came to 53.0 ± 22.3 mg/dL; the “Phospholipids, HDL (8 to 16 nm)” value amounted to 45.5 ± 10.3 mg/dL. Further, in the data set on apoE‐deficient mice [2], the “Phospholipids, HDL Subfractions Intermediate Particles” value came out at 28.1 ± 7.4 mg/dL; the “Phospholipids, HDL Subfractions Large Particles” value stood at 12.4 ± 3.3 mg/dL; the “Phospholipids, HDL Subfractions Small Particles” value stood at 5.0 ± 1.7 mg/dL; the “Phospholipids, LDL (16 to 30 nm)” value is 133.6 ± 20.5 mg/dL. For the same substance, in the data set with apoE‐deficient mice [2], the “Phospholipids, VLDL (30 to 80 nm)” value worked out at 228.2 ± 40.0 mg/dL; the “Triglyceride, CM (>80 nm)” value came out at 13.9 ± 7.5 mg/dL; the “Triglyceride, HDL (8 to 16 nm)” value is 3.3 ± 0.8 mg/dL; the “Triglyceride, HDL Subfractions Intermediate Particles” value is 1.5 ± 0.5 mg/dL. Further, in the data set with apoE‐deficient mice [2], the “Triglyceride, HDL Subfractions Large Particles” value stood at 0.6 ± 0.2 mg/dL; the “Triglyceride, HDL Subfractions Small Particles” value stood at 1.1 ± 0.3 mg/dL; the “Triglyceride, LDL (16 to 30 nm)” value came to 12.3 ± 4.2 mg/dL; the “Triglyceride, VLDL (30 to 80 nm)” value amounted to 33.8 ± 7.7 mg/dL. In the data set with apoE‐deficient mice [3], the “HDL Cholesterol” value amounted to 12.6 ± 4.8 mg/dL, the “Total Cholesterol” value amounted to 1373.9 ± 499.2 mg/dL and the Triglyceride came out at 119.9 ± 21.7 mg/dL.
With H-ATEHLSTLSEKAKPALEDLLKKLL-OH [FAMP4], in the data set “Circular dichroism”, the “α‐helical conformation (CD spectra)” value is “but not FAMP4, formed strong α‐helical conformations”.
On to H-ALEHLFTLSEKALKALEDLLKKLL-OH [FAMP2], for which, in the data set “Circular dichroism”, the “α‐helical conformation (CD spectra)” value was “formed strong α‐helical conformations”.
Consider “human apoA‐I: Human apoA‐I purchased from Calbiochem, 243–amino acid major HDL protein”, for which the “concentration adequate for a saturating effect on cholesterol efflux” value in the data set with A172 human glioblastoma (A172 cells) was found to be 20 µg/mL. Also, in the data set on A172 human glioblastoma (probucol 10 μmol/L, 20 μg/mL), the “effect of ABCA1 inactivation (probucol) on peptide-mediated cholesterol efflux” value is reported as “drastically inhibited”. The “cholesterol efflux in Tangier disease macrophages vs healthy subject” value in data set [4] is “suppressed”.

The values are drawn from article PMC3698760 (Journal of the American Heart Association: Cardiovascular …, 2013).
